This passage reports MIC99, Activity and Survival results from ChEMBL document CHEMBL1157552, “Antimalarial and antitubercular nostocarboline and eudistomin derivatives: synthesis, in vitro and in vivo biological evaluation” (Bioorg Med Chem, 2010).

What all share (format): functional
The subject of experiment [1] is Corynebacterium glutamicum. Kind of experiment: Antitubercular activity against Corynebacterium glutamicum ATCC 13032. A digest of the protocol: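 Grown in 7H9 medium; susceptibility determined by resazurin reduction. MIC99 is the lowest drug concentration preventing growth of 99% of cells.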
Experiment [2] has as its system Mycobacterium tuberculosis. Kind of experiment: Antitubercular activity against Mycobacterium tuberculosis H37Rv.
Experiment [3] relates to Plasmodium berghei. Kind of experiment: Antiparasitic activity against Plasmodium berghei infected in mice (Mus musculus) assessed as reduction of parasitaemia at 50 mg/kg, intraperitoneally administered 4, 24, 48, 72 hrs post infection measured 24 hrs of last treatment on day 4 relative to control. Set-up: scale not given: the % may be the effect or the level left. Conditions: route intraperitoneal. The procedure, abridged:
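Compounds formulated in DMSO/water and given i.p. at 50 mg/kg, 4 doses, to P. berghei-infected mice. Parasitaemia measured by FACS on day 4 post infection, 24 h after the last dose. Activity is the difference in mean % parasitaemia between control (n = 5 mice) and treated groups, as % of control. Mean survival time was also recorded.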

Experiment [4] relates to Mycolicibacterium smegmatis. Kind of experiment: Antitubercular activity against Mycobacterium smegmatis mc2 155. Conditions: str. MC2 155.
The subject of experiment [5] is Plasmodium berghei. Kind of experiment: Antiparasitic activity against Plasmodium berghei infected in mice (Mus musculus) assessed as survival days at 50 mg/kg, intraperitoneally administered 4, 24, 48, 72 hrs post infection. The conditions noted are these: route intraperitoneal. The procedure, abridged: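 Infected mice received the compounds formulated in DMSO/water, given i.p. as 4 × 50 mg/kg. Parasitaemia was measured by FACS on day 4 post infection, 24 h after the last treatment. Activity was taken as the reduction in mean % parasitaemia versus the untreated control group (n = 5 mice). Mean survival time in days was recorded.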

Broadly, the MIC99 is an inhibitory concentration at the 99% level, which refers to growth in some studies and to a panel of isolates in others. For the molecule `Clc1ccc2[nH]c3c[n+](CCOCC[n+]4ccc5c(c4)[nH]c4ccc(Cl)cc45)ccc3c2c1.[Cl-].[Cl-]`, the MIC99 was 9 µM in experiment [1], 18 µM in experiment [2] and 46 µM in experiment [4]. Besides, the Activity in the experiment with Plasmodium berghei [3] turned out to be 2.6%.
For `Clc1ccc2[nH]c3c[n+](C/C=C\C[n+]4ccc5c(c4)[nH]c4ccc(Cl)cc45)ccc3c2c1.[Cl-].[Cl-]`, in that order: 5 µM, 9 µM, above 188 µM and 11.53%.
`C[n+]1ccc2c(c1)[nH]c1ccc(Cl)cc12.[I-]` [NOSTOCARBOLINE]: the values for the MIC99 in experiment [1], in experiment [2] and in experiment [4] were above 29 µM, above 29 µM and 290 µM, respectively. For the same molecule, in the experiment with Plasmodium berghei [3], the Activity is 49.6%. Further, the Survival in the experiment on Plasmodium berghei [5] amounted to 7.3 days.
For `Clc1ccc2[nH]c3c[n+](CCCCCC[n+]4ccc5c(c4)[nH]c4ccc(Cl)cc45)ccc3c2c1.[Br-].[Br-]`, the figures for the MIC99 in experiment [1], in experiment [2] and in experiment [4] were 8 µM, 8 µM and 20 µM, respectively. Further, the Activity in the experiment with Plasmodium berghei [3] came out at 0%.
